The structures appear in SMILES notation.

As a reminder, the IC50 is the midpoint of a concentration-inhibition curve. One may read the microsomal CLint as the capacity of the preparation to metabolise the compound, expressed as a volume cleared per time. Low values mean slow turnover, high ones rapid turnover. For orientation: logD means lipophilicity at a set pH, counting ionised and neutral species. Higher therefore signals a more lipophilic compound. By inhibition is commonly meant the percentage by which the read-out fell short of the control. High values mean a strong effect, low ones a weak effect. What is called clearance is a measure of how efficiently the substance is removed, as volume per time. The low end stands for inefficient removal, the high end for efficient removal. The half-life is how long it takes for the measured level to halve. Read a high half-life as slow loss. In general, bioavailability refers to dose-corrected exposure relative to a reference, in per cent. Lower therefore signals poor availability.

One data set addresses T1, C-X-C chemokine receptor type 2 (Homo sapiens, UniProt P25025).
T1 sequence (P25025 whole entry): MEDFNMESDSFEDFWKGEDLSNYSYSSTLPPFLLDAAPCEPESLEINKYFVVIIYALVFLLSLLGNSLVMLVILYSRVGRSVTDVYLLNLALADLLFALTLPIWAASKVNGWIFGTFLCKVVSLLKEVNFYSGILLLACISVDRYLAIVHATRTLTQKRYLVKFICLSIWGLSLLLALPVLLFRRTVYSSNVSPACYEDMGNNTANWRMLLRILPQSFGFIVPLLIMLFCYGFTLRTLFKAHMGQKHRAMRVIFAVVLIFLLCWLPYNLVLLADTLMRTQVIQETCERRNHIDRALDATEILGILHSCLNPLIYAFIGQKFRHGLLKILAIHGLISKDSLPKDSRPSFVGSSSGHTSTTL
The data set is described as follows: Displacement of [125I]IL8 from human recombinant CXCR2 expressed in HEK293 membranes by SPA.
Details: not given
In outline:
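Human recombinant CXCR2 in HEK293 cell membranes, screened by scintillation proximity assay at the HTS stage. SPA actives were then validated in a conventional filter-wash [125I]IL8 binding assay on hrCXCR2.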
(Displacement assays read how much labelled ligand stays bound in the presence of the test substance.)
With `CCCCCSc1nc2ncsc2c(=O)[nH]1`, the concentration for half-maximal inhibition (IC50) was determined as 10000 nM.
Same read-out and setting: as for `CCCCCSc1nc(NCCO)c2sc(N)nc2n1`, the figure is 7000 nM; as for `CC[C@@H](CO)Nc1nc(SCc2ccccc2)nc2nc(N)sc12`, 3900 nM.
Same read-out and setting: the same measure for `CC[C@@H](CO)Nc1nc(SCc2cccc(Oc3ccccc3)c2)nc2nc(N)sc12`: 1400 nM; for `CCCCCSc1nc(O)c2sc(N)nc2n1`: 10000 nM.
Same read-out and setting: as for `Nc1nc2nc(SCc3ccccc3)nc(N)c2s1`, the figure is 10000 nM.
As to `CC(C)(CO)Nc1nc(SCc2cccc(Oc3ccccc3)c2)nc2nc(N)sc12`, the IC50 came out at 50 nM.
Same read-out and setting: the same measure for `Nc1nc2nc(SCc3cccc(F)c3F)[nH]c(=O)c2s1`: 270 nM.
On to `CC[C@H](CO)Nc1nc(SCc2cccc(F)c2F)nc2nc(N)sc12`, for which the IC50 amounted to 9.5 nM.
Still for that read-out and setting: as for `CC[C@H](CO)Nc1nc(SCc2ccccc2)nc2nc(N)sc12`, the figure is 120 nM; as for `Nc1nc2nc(SCc3cccc(Oc4ccccc4)c3)[nH]c(=O)c2s1`, 480 nM; as for `CC[C@H](CO)Nc1nc(SCc2cccc(Oc3ccccc3)c2)nc2nc(N)sc12`, 350 nM.
Same read-out and setting: the same measure for `Nc1nc2nc(SCc3ccccc3)[nH]c(=O)c2s1`: 1300 nM; for `CC(C)(CO)Nc1nc(SCc2cccc(F)c2F)nc2nc(N)sc12`: 14 nM.

The target of another data set is T2, Interleukin-8 receptors, CXCR1/CXCR2 (Homo sapiens, UniProt P25025+P25024).
T2 sequence (P25025 whole entry): T1 sequence (P25025 whole entry)
T2 sequence (P25024 whole entry): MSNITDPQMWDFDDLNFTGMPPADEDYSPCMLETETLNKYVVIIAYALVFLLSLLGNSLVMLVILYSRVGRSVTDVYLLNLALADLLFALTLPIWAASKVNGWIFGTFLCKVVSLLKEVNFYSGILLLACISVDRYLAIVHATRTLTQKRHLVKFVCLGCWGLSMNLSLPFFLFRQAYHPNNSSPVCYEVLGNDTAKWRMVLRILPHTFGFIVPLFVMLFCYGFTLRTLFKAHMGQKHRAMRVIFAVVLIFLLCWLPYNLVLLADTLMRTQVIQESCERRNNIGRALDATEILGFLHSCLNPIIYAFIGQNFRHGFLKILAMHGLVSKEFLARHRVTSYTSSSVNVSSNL
The data set is described as follows: Inhibition of GROalpha-stimulated intracellular calcium mobilisation in human neutrophils by FLIPR. The format is functional, cell-based.
Details: not given
(Calcium assays in cells follow changes in intracellular calcium, usually with a dye or a luminescent sensor.)
In the case of `CCCCCSc1nc(O)c2sc(N)nc2n1`, the IC50 worked out at 2000 nM.
Still for that read-out and setting: the same measure for `CC(C)(CO)Nc1nc(SCc2cccc(F)c2F)nc2nc(N)sc12`: 40 nM.

Test system in a further data set: not listed separately
The data set is described as follows: Clearance in human liver microsome. The class given is ADME. The following applies: liver microsomes. In general terms: Liver microsomes are vesicles of endoplasmic reticulum, rich in cytochrome P450 enzymes.
`CCCCCSc1nc(O)c2sc(N)nc2n1` registered an intrinsic clearance (microsomal CLint) of 18 µL/min/mg.
The same measure, in the same setting: as for `Nc1nc2nc(SCc3cccc(F)c3F)[nH]c(=O)c2s1`, the figure is 2 µL/min/mg.
Take `CC[C@H](CO)Nc1nc(SCc2ccccc2)nc2nc(N)sc12`: the intrinsic metabolic clearance (microsomal CLint) was determined as 6 µL/min/mg.
On the same count and under the same terms, the same measure for `Nc1nc2nc(SCc3ccccc3)[nH]c(=O)c2s1`: < 3 µL/min/mg; for `CC(C)(CO)Nc1nc(SCc2cccc(F)c2F)nc2nc(N)sc12`: 31 µL/min/mg.

Test system in a further data set: not listed separately
The data set is described as follows: Distribution coefficient of the compound, log D. The class given is physicochemical. The following applies: octanol/water.
`CCCCCSc1nc(O)c2sc(N)nc2n1` registered a pH-dependent lipophilicity (logD) of 2.9.
With `CC(C)(CO)Nc1nc(SCc2cccc(F)c2F)nc2nc(N)sc12`, the logD stood at 3.4.

The next data set addresses T3, C-X-C chemokine receptor type 2 (Homo sapiens) (UniProt P25025).
T3 sequence (whole entry): T1 sequence (P25025 whole entry)
The data set is described as follows: Inhibition of CXCR2 at 10 uM.
Details: not given
For `Nc1nc2nc(SCc3ccccc3)nc(SCCO)c2s1`, the inhibition was < 50%.
Same read-out and setting: the same measure for `CCCCCSc1nc(Cl)c2sc(N)nc2n1`: < 50%.
Still for that read-out and setting: the same measure for `CCCCCSc1nc(O)c2sc(NC(C)=O)nc2n1`: < 50%; for `Nc1nc2nc(SCc3ccccc3)nc(SCC(=O)O)c2s1`: < 50%; for `CCCCCSc1nc(NC2CCCC2)c2sc(N)nc2n1`: < 50%.
Consider `Nc1nc2nc(SCc3cccc(F)c3F)nc(Cl)c2s1`, for which the inhibition was < 50%.
Still for that read-out and setting: the same measure for `CCSc1nc(O)c2sc(N)nc2n1`: < 50%.
For the compound `COC(=O)CSc1nc(SCc2ccccc2)nc2nc(N)sc12`, the inhibition is < 50%.
Consider `Nc1nc2nc(SCc3cccc(Oc4ccccc4)c3)nc(Cl)c2s1`, for which the inhibition was < 50%.
In the case of `CSc1nc(O)c2sc(N)nc2n1`, the inhibition is < 50%.
The same measure, in the same setting: as for `CCCCCSc1nc(N(CC)CC)c2sc(N)nc2n1`, the figure is < 50%.
For `CCCCCSc1nc(O)c2sc(Br)nc2n1`, the inhibition is < 50%.
On to `CCCCCSc1nc(O)c2sc(NC)nc2n1`, for which the inhibition is < 50%.
Same read-out and setting: the same measure for `Nc1nc2nc(SCc3ccccc3)nc(Cl)c2s1`: < 50%.
For `CCCCCSc1nc(NCCCO)c2sc(N)nc2n1`, the inhibition is < 50%.

Test system in the next data set: not listed separately
The data set is described as follows: Clearance in iv dosed rat. The class given is ADME, organism-based. As to conditions: in vivo.
For `Nc1nc2nc(SCc3cccc(F)c3F)[nH]c(=O)c2s1`, the clearance amounted to 9.5 mL/min/kg.
Same read-out and setting: the same measure for `CC[C@H](CO)Nc1nc(SCc2ccccc2)nc2nc(N)sc12`: 40 mL/min/kg; for `CC(C)(CO)Nc1nc(SCc2cccc(F)c2F)nc2nc(N)sc12`: 25 mL/min/kg.

Test system in a further data set: not listed separately
The data set is described as follows: Volume of distribution in iv dosed rat. The class given is ADME, organism-based. The following applies: in vivo, read-out: Vdss.
For the compound `Nc1nc2nc(SCc3cccc(F)c3F)[nH]c(=O)c2s1`, the Vd worked out at 0.9 L/kg.
The same measure, in the same setting: as for `CC[C@H](CO)Nc1nc(SCc2ccccc2)nc2nc(N)sc12`, the figure is 2.2 L/kg.
On the same count and under the same terms, as for `CC(C)(CO)Nc1nc(SCc2cccc(F)c2F)nc2nc(N)sc12`, the figure is 1.9 L/kg.

Test system in the next data set: not listed separately
The data set is described as follows: Half life in iv dosed rat. The format is ADME, organism-based. As to conditions: in vivo.
As for `Nc1nc2nc(SCc3cccc(F)c3F)[nH]c(=O)c2s1`, the half-life was 3.5 h.
For the compound `CC[C@H](CO)Nc1nc(SCc2ccccc2)nc2nc(N)sc12`, the half-life was 1 h.
Still for that read-out and setting: as for `CC(C)(CO)Nc1nc(SCc2cccc(F)c2F)nc2nc(N)sc12`, the figure is 1.2 h.

Test system in a further data set: not listed separately
The data set is described as follows: Oral bioavailability in rat. The class given is ADME, organism-based. The following applies: in vivo.
In turn, `CC(C)(CO)Nc1nc(SCc2cccc(F)c2F)nc2nc(N)sc12` yielded a bioavailability of 15%.

Test system in another data set: not listed separately
The data set is described as follows: Protein binding in plasma. The format is ADME, cell-free. As to conditions: human, read-out: PPB (converted).
For `CC(C)(CO)Nc1nc(SCc2cccc(F)c2F)nc2nc(N)sc12`, the fraction unbound was 0.016.

The record behind these values is ChEMBL document CHEMBL1149469, “Hit-to-Lead studies: the discovery of potent, orally bioavailable thiazolopyrimidine CXCR2 receptor antagonists” (Bioorg Med Chem Lett, 2006).
